Laboratory results taken from ChEMBL document CHEMBL3526048, “In vitro metabolism of rivoglitazone, a novel peroxisome proliferator-activated receptor γ agonist, in rat, monkey, and human liver microsomes and freshly isolated hepatocytes” (Drug Metab Dispos, 2011).

Columns and labels:
Liver microsome [1] = experiment: Drug level in human liver microsomes treated with [14C]-rivoglitazone at 20 uM after 2 to 4 hrs by radio-HPLC/LC-MS/MS analysis in presence of UDPGA, UDPGA/SAM and NADPH-generating system; type: ADME
Hepatocyte = experiment: Drug level in rat hepatocytes treated with [14C]-rivoglitazone at 30 uM after 3 hrs by radio-HPLC/LC-MS/MS analysis in presence of UDPGA, UDPGA/SAM and NADPH-generating system; type: ADME, cell-based
Cytochrome P450 2C8 [2] = target: T1, Cytochrome P450 2C8 (Homo sapiens, UniProt P10632); experiment: Activity of human CYP2C8 expressed in microsomes isolated from baculovirus infected insect cell assessed as enzyme-mediated 3-(4-((6-methoxy-1-methyl-1H-benzo[d]imidazol-2-yl)methoxy)phenyl)-2-(methylthio)propanoic acid formation at 20 uM after 2 hrs by radio-HPLC/LC-MS/MS analysis in presence of NADPH-generating system/SAM and UDPGA/SAM; type: ADME
T1 sequence (P10632 whole entry): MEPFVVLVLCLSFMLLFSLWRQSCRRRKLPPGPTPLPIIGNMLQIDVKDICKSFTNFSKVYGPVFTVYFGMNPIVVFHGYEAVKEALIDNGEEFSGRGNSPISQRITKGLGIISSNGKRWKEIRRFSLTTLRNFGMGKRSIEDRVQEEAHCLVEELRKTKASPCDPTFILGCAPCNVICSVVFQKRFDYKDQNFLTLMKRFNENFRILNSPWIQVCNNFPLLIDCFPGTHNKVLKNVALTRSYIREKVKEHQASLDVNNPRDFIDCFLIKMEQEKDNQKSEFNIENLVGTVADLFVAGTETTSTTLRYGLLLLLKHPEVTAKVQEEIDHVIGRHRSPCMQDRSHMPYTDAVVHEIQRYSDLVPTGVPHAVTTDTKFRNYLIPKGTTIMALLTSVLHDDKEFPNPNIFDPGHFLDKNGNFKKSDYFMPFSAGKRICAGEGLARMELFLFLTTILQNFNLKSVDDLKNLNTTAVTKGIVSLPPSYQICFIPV

Cytochrome P450 2D6 = Cytochrome P450 2D6 (Homo sapiens, UniProt P10635); experiment: Activity of human CYP2D6 expressed in microsomes isolated from baculovirus infected insect cell assessed as enzyme-mediated 2-mercapto-3-(4-((6-methoxy-1-methyl-1H-benzo[d]imidazol-2-yl)methoxy)phenyl)propanamide formation at 20 uM after 2 hrs by radio-HPLC/LC-MS/MS analysis in presence of NADPH-generating system and NADPH-generating system/SAM; type: ADME
Liver microsome [3] = experiment: Drug metabolism in Sprague-Dawley rat liver microsomes assessed as formation of 5-(4-((6-hydroxy-1-methyl-1H-benzo[d]imidazol-2-yl)methoxy)benzyl)thiazolidine-2,4-dione at 20 uM after 2 hrs by radio-HPLC/LC-MS/MS analysis in presence of NADPH-generating system and NADPH-generating system/SAM; type: ADME
[4] = Drug metabolism in rat hepatocytes assessed as formation of (2S,3S,4S,5R,6R)-3,4,5-trihydroxy-6-(5-(4-((6-methoxy-1-methyl-1H-benzo[d]imidazol-2-yl)methoxy)benzyl)-2,4-dioxothiazolidin-3-yl)tetrahydro-2H-pyran-2-carboxylic acid at 30 uM after 3 hrs by radio-HPLC/LC-MS/MS analysis in presence of UDPGA and UDPGA/SAM; type: ADME, cell-based, Hepatocyte
Cytochrome P450 2C8 [5] = target: T1, Cytochrome P450 2C8; experiment: Activity of human CYP2C8 expressed in microsomes isolated from baculovirus infected insect cell assessed as enzyme-mediated 3-(4-((6-methoxy-1-methyl-1H-benzo[d]imidazol-2-yl)methoxy)phenyl)-2-(methylthio)propanamide formation at 20 uM after 2 hrs by radio-HPLC/LC-MS/MS analysis in presence of NADPH-generating system/SAM; type: ADME
Cytochrome P450 2C19 = Cytochrome P450 2C19 (Homo sapiens, UniProt P33261); experiment: Activity of human CYP2C19 expressed in microsomes isolated from baculovirus infected insect cell assessed as enzyme-mediated 3-(4-((6-methoxy-1-methyl-1H-benzo[d]imidazol-2-yl)methoxy)phenyl)-2-(methylsulfinyl)propanamide formation at 20 uM after 2 hrs by radio-HPLC/LC-MS/MS analysis in presence of NADPH-generating system/SAM; type: ADME
Cytochrome P450 1A2 = target: T2, Cytochrome P450 1A2 (Homo sapiens, UniProt P05177); experiment: Activity of human CYP1A2 expressed in microsomes isolated from baculovirus infected insect cell assessed as enzyme-mediated 5-hydroxy-5-(4-((6-methoxy-1-methyl-1H-benzo[d]imidazol-2-yl)methoxy)benzyl)thiazolidine-2,4-dione formation at 20 uM after 2 hrs by radio-HPLC/LC-MS/MS analysis in presence of NADPH-generating system and NADPH-generating system/SAM; type: ADME
T2 sequence (P05177 whole entry): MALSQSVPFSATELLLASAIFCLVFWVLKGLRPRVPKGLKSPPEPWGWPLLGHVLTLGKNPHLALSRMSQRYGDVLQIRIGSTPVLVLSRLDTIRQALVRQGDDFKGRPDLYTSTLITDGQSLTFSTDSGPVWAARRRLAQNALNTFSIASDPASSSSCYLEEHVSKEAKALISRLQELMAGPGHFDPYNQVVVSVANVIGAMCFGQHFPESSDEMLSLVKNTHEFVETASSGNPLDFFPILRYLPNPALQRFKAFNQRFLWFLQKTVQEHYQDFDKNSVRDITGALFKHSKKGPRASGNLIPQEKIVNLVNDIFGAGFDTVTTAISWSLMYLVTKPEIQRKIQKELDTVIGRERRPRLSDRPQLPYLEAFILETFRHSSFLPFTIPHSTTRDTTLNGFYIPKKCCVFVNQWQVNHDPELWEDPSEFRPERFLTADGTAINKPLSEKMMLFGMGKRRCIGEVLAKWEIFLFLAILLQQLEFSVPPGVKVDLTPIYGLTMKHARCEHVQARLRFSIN
Summary of the method: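 Baculovirus/insect-cell microsomes expressing single human CYPs, 1 mg/ml protein, with 50 mM potassium phosphate (pH 7.4) or 100 mM Tris-HCl (pH 7.5). NADPH-generating system: 2 mM NADP⁺, 20 mM glucose 6-phosphate, 2 units/ml G6PDH, 10 mM MgCl₂. [¹⁴C]rivoglitazone at 20 μM, 2 h at 37°C with shaking. Control used insect-cell control supersomes. Stopped with acetonitrile; supernatant concentrated under nitrogen; metabolites analysed by radio-HPLC, LC-MS and LC-MS/MS.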

Cytochrome P450 2C9 = Cytochrome P450 2C9 (Homo sapiens, UniProt P11712); experiment: Activity of human CYP2C9 expressed in microsomes isolated from baculovirus infected insect cell assessed as enzyme-mediated 2-((4-((2,4-dioxothiazolidin-5-yl)methyl)phenoxy)methyl)-1-methyl-1H-benzo[d]imidazol-6-yl hydrogen sulfate formation at 20 uM after 2 hrs by radio-HPLC/LC-MS/MS analysis; type: ADME
Summary of the method: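 Baculovirus-insect-cell microsomes expressing the human CYP (1 mg/ml protein) were incubated with [14C]rivoglitazone (20 μM) in 50 mM potassium phosphate (pH 7.4) or 100 mM Tris-HCl (pH 7.5) with an NADPH-generating system (2 mM NADP+, 20 mM glucose 6-phosphate, 2 units/ml G6PDH, 10 mM MgCl2) for 2 h at 37°C. Insect-cell control supersomes served as the control. Reactions were stopped with acetonitrile, and the concentrated supernatants were analysed by radio-HPLC, LC-MS and LC-MS/MS.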

[6] = Drug metabolism in cynomolgus monkey liver microsomes assessed as formation of 3-(4-((6-methoxy-1-methyl-1H-benzo[d]imidazol-2-yl)methoxy)phenyl)-2-(methylsulfonyl)propanamide at 20 uM after 2 hrs by radio-HPLC/LC-MS/MS analysis in presence of NADPH-generating system/SAM; type: ADME, Macaca fascicularis

Cytochrome P450 2C9, sequence (P11712 whole entry): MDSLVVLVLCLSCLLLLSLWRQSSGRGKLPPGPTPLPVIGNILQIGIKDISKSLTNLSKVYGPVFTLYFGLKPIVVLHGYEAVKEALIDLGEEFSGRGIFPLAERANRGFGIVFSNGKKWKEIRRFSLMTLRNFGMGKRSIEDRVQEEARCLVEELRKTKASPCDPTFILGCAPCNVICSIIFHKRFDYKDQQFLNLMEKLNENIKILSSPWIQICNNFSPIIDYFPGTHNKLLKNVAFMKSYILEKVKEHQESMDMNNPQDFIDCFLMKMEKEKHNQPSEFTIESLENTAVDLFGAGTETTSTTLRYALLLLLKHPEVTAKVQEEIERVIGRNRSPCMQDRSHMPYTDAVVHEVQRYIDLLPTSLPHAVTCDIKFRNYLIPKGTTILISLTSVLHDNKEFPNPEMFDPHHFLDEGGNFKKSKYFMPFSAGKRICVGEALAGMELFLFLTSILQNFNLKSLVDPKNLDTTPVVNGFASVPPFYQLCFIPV
Cytochrome P450 2C19, sequence (P33261 whole entry): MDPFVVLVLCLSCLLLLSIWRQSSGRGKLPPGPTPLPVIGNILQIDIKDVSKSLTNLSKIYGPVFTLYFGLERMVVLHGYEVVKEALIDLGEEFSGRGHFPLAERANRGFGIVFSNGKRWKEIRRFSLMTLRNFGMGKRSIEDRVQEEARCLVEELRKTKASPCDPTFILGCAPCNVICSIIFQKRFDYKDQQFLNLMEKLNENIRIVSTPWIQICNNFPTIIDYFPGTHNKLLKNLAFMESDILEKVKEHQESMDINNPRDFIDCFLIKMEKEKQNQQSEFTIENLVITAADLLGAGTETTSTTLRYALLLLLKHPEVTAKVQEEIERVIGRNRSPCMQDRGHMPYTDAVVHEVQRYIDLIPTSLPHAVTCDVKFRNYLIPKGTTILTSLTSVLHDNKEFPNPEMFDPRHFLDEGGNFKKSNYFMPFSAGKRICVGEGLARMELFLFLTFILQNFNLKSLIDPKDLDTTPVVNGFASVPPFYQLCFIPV
Cytochrome P450 2D6, sequence (P10635 whole entry): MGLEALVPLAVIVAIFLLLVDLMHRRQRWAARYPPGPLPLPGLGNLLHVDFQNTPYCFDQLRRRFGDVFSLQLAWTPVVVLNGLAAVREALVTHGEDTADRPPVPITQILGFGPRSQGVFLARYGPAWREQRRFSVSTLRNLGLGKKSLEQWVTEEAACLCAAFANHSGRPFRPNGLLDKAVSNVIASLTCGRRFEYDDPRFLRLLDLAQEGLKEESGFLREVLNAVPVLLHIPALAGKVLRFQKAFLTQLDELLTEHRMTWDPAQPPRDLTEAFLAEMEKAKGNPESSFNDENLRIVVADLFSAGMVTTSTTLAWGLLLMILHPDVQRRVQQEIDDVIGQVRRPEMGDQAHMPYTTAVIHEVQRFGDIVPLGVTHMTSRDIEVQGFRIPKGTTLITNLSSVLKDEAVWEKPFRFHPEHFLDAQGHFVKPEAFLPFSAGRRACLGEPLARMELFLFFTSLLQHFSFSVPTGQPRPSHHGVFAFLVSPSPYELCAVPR

| SMILES | Drug metabolism (Liver microsome [1]) | Drug metabolism (Hepatocyte) | Drug metabolism (Cytochrome P450 2C8 [2]) | Drug metabolism (Cytochrome P450 2D6) | Drug metabolism (Liver microsome [3]) | Drug metabolism [4] | Drug metabolism (Cytochrome P450 2C8 [5]) | Drug metabolism (Cytochrome P450 2C19) | Drug metabolism (Cytochrome P450 1A2) | Drug metabolism (Cytochrome P450 2C9) | Drug metabolism [6] |
| --- | --- | --- | --- | --- | --- | --- | --- | --- | --- | --- | --- |
| COc1ccc2nc(COc3ccc(CC(S)C(=O)O)cc3)n(C)c2c1 (stereo unspecified) | metabolite_detected | metabolite_not_detected |  |  |  |  |  |  |  |  |  |
| COc1ccc2nc(COc3ccc(C[14CH]4SC(=O)NC4=O)cc3)n(C)c2c1.Cl (racemic) |  |  | metabolite_not_detected | metabolite_detected | metabolite_detected | metabolite_detected | metabolite_not_detected | metabolite_not_detected | metabolite_detected | metabolite_not_detected | metabolite_detected |
